From ChEMBL document CHEMBL4251648, “Synthesis and bioevaluation and doking study of 1H-pyrrolo[2,3-b]pyridine derivatives bearing aromatic hydrazone moiety as c-Met inhibitors” (Eur J Med Chem, 2018)
The source made the active and inactive calls. The calls are words filed in the database; no cut-off is given here.

Columns and labels:
[1] = target: Epidermal growth factor receptor (Homo sapiens, UniProt P00533); assay: Inhibition of EGFR (unknown origin)
[2] = target: Vascular endothelial growth factor receptor 2 (Homo sapiens, UniProt P35968); assay: Inhibition of VEGFR2 (unknown origin)
PC-3 = assay: Antiproliferative activity against human PC3 cells after 72 hrs by MTT assay; assay type: functional, cell-based; conditions: for IC50: Homo sapiens, PC-3, 72 h, read-out: IC50
Procedure, shortened: (§1)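 Cells grown in MEM with 10% FBS. About 4×10³ cells per well, pre-incubated 24 h at 37°C in 5% CO₂. Compound added at final concentrations, then 72 h. MTT added at 5 µg/mL final for 4 h at 37°C. Tested three times; IC50 taken as the average of […] determinations.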

A549 [3] = assay: Antiproliferative activity against human A549 cells after 72 hrs by MTT assay; assay type: functional, cell-based; conditions: for IC50: Homo sapiens, A549, 72 h, read-out: IC50; procedure, shortened: as §1
[4] = target: Hepatocyte growth factor receptor (Homo sapiens, UniProt P08581); assay: Inhibition of c-Met (unknown origin) using FAM-labeled peptide substrate after 10 mins by mobility shift assay
MCF7 = assay: Antiproliferative activity against human MCF7 cells after 72 hrs by MTT assay; assay type: functional, cell-based; conditions: for IC50: Homo sapiens, MCF7, 72 h, read-out: IC50; procedure, shortened: as §1
[5] = target: T1, Receptor-type tyrosine-protein kinase FLT3 (Homo sapiens, UniProt P36888); assay: Inhibition of FLT3 (unknown origin)
T1 sequence (P36888 whole entry): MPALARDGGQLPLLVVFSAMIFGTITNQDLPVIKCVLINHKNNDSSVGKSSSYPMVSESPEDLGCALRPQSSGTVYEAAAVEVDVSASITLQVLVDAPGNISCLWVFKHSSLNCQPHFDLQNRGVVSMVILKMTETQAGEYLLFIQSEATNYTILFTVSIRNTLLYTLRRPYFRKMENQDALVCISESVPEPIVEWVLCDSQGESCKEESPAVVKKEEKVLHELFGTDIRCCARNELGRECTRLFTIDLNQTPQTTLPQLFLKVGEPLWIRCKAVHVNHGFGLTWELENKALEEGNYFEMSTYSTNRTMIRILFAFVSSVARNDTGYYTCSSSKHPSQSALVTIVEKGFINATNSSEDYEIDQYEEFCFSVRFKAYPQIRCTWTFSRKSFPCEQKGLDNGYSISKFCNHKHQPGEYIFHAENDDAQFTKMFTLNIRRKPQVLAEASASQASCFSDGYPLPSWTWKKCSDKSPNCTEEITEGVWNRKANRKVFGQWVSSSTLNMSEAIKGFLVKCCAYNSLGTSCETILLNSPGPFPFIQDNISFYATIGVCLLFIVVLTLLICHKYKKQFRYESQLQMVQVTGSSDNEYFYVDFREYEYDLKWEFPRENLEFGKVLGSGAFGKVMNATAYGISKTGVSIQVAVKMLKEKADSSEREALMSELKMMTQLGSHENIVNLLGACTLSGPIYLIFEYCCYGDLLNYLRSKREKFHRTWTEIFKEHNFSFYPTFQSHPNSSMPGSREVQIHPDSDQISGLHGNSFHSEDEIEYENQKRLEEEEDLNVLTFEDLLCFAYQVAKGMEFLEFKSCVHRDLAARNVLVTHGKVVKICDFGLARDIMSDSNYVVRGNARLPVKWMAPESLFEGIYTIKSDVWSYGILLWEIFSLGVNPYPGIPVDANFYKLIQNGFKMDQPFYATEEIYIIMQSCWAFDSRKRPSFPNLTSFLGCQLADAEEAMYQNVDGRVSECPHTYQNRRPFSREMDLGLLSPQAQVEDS

HepG2 = assay: Antiproliferative activity against human HepG2 cells after 72 hrs by MTT assay; assay type: functional, cell-based; conditions: for IC50: Homo sapiens, HepG2, 72 h, read-out: IC50
Procedure, shortened: as §1, with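 “37°C. Formazan dissolved in DMSO and read at 492 nm against 630 nm reference.” for “37°C.”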

A549 [6] = assay: Cell cycle arrest in human A549 cells assessed as accumulation at G1 phase at 4 uM after 12 hrs by propidium iodide staining-based flow cytometry (reference value: 27.08%); assay type: functional
A549 [7] = assay: Cell cycle arrest in human A549 cells assessed as accumulation at G2/M phase at 4 uM after 12 hrs by propidium iodide staining-based flow cytometry (reference value: 23.62%); assay type: functional
A549 [8] = assay: Cell cycle arrest in human A549 cells assessed as accumulation at S phase at 4 uM after 12 hrs by propidium iodide staining-based flow cytometry (reference value: 48.44%); assay type: functional
A549 [9] = assay: Cell cycle arrest in human A549 cells assessed as accumulation at sub-G1 phase at 4 uM after 12 hrs by propidium iodide staining-based flow cytometry (reference value: 0.06%); assay type: functional
A549 [10] = assay: Antiproliferative activity against human A549 cells at 0.08 to 8 ug/ml by MTT assay; assay type: functional, cell-based; conditions: TDE = time-dependent effect
A549 [11] = assay: Induction of apoptosis in human A549 cells assessed as change in cell morphology at 0.8 uM after 12 hrs by acridine orange staining-based fluorescence microscopic method; assay type: functional
Procedure, shortened: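 A549 cells in MEM with 10% FBS, about 2×10⁴ per well, pre-incubated 24 h at 37°C in 5% CO₂. Given drug-free medium or 0.80 µM compound for 12 h. Stained with acridine orange in PBS at 10 µg/mL final for 10 min in the dark, washed three times with PBS, and nuclear morphology viewed by fluorescence microscopy.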

Sequence of Epidermal growth factor receptor (P00533 whole entry): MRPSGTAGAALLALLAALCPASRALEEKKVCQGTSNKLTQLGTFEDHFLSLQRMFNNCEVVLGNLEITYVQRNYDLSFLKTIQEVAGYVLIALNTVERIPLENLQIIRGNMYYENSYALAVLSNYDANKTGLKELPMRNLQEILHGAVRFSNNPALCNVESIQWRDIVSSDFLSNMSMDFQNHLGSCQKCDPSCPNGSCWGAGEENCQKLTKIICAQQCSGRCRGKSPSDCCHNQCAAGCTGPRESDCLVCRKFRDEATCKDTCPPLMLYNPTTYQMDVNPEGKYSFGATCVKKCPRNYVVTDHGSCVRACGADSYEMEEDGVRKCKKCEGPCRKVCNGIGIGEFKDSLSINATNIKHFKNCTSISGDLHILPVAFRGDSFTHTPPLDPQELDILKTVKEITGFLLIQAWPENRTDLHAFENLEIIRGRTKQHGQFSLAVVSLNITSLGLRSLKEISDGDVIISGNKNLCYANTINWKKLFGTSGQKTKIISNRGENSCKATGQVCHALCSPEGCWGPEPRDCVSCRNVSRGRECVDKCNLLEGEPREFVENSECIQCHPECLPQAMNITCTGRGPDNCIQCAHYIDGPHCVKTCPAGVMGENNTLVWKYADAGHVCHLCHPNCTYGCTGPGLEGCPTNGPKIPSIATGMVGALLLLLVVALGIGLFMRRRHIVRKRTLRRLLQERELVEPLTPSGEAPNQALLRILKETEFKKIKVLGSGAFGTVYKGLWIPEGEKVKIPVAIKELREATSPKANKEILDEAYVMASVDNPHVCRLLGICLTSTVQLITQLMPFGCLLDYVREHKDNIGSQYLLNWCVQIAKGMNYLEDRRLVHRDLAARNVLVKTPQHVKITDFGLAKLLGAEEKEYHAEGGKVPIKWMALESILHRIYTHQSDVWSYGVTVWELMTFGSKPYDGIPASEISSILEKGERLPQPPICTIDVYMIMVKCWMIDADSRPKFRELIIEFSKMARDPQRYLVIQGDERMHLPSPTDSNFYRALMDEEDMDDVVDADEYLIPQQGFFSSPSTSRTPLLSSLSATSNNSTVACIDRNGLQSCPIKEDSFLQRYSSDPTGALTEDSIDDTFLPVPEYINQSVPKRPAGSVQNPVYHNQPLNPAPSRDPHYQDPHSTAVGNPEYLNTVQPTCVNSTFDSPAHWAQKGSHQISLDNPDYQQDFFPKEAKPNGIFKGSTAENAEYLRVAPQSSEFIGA
Sequence of Hepatocyte growth factor receptor (P08581 whole entry): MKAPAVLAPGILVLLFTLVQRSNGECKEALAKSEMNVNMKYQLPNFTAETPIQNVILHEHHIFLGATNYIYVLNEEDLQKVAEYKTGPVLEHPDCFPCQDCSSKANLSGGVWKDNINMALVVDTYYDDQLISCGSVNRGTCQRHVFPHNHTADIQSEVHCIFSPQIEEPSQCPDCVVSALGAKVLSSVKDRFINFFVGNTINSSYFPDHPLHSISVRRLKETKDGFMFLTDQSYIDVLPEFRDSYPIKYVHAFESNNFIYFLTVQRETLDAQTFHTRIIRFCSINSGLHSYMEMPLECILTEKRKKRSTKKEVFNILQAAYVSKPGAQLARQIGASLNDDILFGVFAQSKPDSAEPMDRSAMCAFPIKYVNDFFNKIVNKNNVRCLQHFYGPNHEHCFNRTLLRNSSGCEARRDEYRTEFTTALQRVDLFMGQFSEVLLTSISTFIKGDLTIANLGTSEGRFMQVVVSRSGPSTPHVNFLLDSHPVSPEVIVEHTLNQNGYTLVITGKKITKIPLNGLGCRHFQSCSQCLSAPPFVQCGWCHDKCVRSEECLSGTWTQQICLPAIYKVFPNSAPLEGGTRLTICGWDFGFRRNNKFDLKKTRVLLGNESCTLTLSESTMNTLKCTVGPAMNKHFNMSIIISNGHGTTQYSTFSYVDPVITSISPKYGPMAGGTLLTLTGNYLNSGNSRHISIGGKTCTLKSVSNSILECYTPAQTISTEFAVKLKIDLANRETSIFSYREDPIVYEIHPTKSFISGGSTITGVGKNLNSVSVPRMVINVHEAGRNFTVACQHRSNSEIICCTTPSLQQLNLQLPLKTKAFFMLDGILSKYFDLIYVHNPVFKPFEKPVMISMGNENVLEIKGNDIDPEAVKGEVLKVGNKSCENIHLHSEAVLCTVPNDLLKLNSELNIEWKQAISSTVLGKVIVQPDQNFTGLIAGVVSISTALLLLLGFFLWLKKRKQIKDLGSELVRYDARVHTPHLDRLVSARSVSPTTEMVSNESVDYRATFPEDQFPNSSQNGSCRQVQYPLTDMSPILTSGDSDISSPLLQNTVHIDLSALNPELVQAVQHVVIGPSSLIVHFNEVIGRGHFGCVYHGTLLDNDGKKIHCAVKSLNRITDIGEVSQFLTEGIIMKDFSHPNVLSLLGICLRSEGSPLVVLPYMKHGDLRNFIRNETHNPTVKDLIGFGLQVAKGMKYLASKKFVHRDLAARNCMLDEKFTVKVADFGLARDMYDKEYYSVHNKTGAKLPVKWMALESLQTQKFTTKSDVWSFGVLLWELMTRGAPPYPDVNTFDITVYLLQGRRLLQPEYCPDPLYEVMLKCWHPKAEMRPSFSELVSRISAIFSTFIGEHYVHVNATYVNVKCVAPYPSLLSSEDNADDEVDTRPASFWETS
Sequence of Vascular endothelial growth factor receptor 2 (P35968 whole entry): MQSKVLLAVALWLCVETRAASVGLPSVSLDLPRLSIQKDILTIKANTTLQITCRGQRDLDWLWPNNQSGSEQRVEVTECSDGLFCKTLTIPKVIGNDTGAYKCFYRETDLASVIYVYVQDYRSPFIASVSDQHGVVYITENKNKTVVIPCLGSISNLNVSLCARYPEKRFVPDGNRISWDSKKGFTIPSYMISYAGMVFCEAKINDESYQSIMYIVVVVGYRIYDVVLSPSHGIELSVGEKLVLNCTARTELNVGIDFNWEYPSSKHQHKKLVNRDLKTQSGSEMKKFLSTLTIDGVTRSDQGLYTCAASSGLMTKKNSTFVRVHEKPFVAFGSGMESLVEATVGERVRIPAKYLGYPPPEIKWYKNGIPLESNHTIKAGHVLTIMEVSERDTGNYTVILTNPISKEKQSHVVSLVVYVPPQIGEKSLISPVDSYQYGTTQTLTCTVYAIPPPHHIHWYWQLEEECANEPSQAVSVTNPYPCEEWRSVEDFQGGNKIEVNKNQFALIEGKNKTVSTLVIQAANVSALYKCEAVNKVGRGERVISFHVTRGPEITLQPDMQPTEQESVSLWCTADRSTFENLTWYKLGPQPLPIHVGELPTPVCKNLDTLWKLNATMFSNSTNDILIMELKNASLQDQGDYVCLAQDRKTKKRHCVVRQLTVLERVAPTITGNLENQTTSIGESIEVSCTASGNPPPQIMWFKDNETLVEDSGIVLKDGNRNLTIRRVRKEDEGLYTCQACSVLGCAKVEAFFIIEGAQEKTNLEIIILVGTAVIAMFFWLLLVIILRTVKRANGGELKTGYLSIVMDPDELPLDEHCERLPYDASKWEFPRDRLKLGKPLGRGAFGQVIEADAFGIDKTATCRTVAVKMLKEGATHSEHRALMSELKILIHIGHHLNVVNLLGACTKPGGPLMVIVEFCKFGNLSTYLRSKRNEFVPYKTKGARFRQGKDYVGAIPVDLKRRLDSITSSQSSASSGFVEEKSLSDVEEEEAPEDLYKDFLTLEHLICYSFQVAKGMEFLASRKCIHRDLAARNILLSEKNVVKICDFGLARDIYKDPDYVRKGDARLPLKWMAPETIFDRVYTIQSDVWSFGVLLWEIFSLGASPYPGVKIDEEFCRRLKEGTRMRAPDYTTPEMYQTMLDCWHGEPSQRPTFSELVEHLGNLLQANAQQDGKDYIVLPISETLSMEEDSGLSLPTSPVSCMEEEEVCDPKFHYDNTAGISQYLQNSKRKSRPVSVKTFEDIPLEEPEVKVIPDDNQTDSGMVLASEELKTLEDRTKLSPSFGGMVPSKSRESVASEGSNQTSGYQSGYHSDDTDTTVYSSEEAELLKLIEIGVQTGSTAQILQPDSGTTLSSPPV

O=C(N/N=C/c1cccn1CCCN1CCCC1)Nc1ccc(Oc2ccnc3[nH]ccc23)cc1
IC50 [1]: 45 µM | IC50 [2]: 14.4 µM | IC50 (PC-3): 4.29 µM | IC50 (A549 [3]): 1.3 µM | IC50 [4]: 0.907 µM | IC50 (MCF7): 4.53 µM | IC50 [5]: 3.8 µM | IC50 (HepG2): 1.42 µM

O=C(N/N=C/c1ccc(Br)cc1)Nc1ccc(Oc2ccnc3[nH]ccc23)c(F)c1
Activity (A549 [6]): 10.67% | Activity (A549 [7]): 79.86% | IC50 [1]: > 100 µM | IC50 [2]: 8.9 µM | Activity (A549 [8]): 7.08% | Activity (A549 [9]): 0.01% | Activity (A549 [10]): Tde | Activity (PC-3): Dose-dependent effect | IC50 (PC-3): 0.92 µM | Activity (A549 [3]): Dose-dependent effect | IC50 (A549 [3]): 0.82 µM | IC50 [4]: 0.506 µM | Activity (A549 [11]): Active | Activity (MCF7): Dose-dependent effect | IC50 (MCF7): 0.93 µM | IC50 [5]: 2.6 µM | Activity (HepG2): Dose-dependent effect | IC50 (HepG2): 1 µM
